Measurements from ChEMBL document CHEMBL1155468, “Syntheses and evaluation of anticonvulsant profile and teratogenicity of novel amide derivatives of branched aliphatic carboxylic acids with 4-aminobenzensulfonamide” (J Med Chem, 2010).
Calls of active or inactive are those of the source. The rule behind the calls is not given here.

Columns and labels:
Mus musculus [1] = assay: Anticonvulsant activity in CF1 albino mouse assessed as inhibition of subcutaneous pentylenetetrazole-induced seizures at 30 mg/kg, ip after 0.5 hrs; type: functional, organism-based; design: dose 30 mg/kg
Procedure, shortened: (§1)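 Adult male CF no. 1 albino mice (18-25 g) dosed ip with compound suspended in 0.5% methylcellulose (0.01 mL/g). Convulsant: pentylenetetrazol dissolved in 0.9% saline as a 0.85% solution for mice, given subcutaneously.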

Mus musculus [2] = assay: Anticonvulsant activity in CF1 albino mouse assessed as inhibition of subcutaneous pentylenetetrazole-induced seizures at 100 mg/kg, ip after 0.5 hrs; type: functional, organism-based; design: dose 100 mg/kg; procedure, shortened: as §1
Mus musculus [3] = assay: Anticonvulsant activity in CF1 albino mouse assessed as inhibition of subcutaneous pentylenetetrazole-induced seizures at 300 mg/kg, ip after 0.5 hrs; type: functional, organism-based; design: dose 300 mg/kg; procedure, shortened: as §1
Mus musculus [4] = assay: Anticonvulsant activity in CF1 albino mouse assessed as inhibition of subcutaneous pentylenetetrazole-induced seizures at 30 mg/kg, ip after 4 hrs; type: functional, organism-based; design: dose 30 mg/kg; procedure, shortened: as §1
Mus musculus [5] = assay: Anticonvulsant activity in CF1 albino mouse assessed as inhibition of subcutaneous pentylenetetrazole-induced seizures at 100 mg/kg, ip after 4 hrs; type: functional, organism-based; design: dose 100 mg/kg; procedure, shortened: as §1
Mus musculus [6] = assay: Teratogenic effect in SWV mouse assessed as dead fetuses at 91 mg/kg, ip administered on morning of day 8 of gestation; type: toxicity, organism-based; design: dose 91 mg/kg, route intraperitoneal; conditions: in vivo
Mus musculus [7] = assay: Teratogenic effect in SWV mouse assessed as fetuses with neural tube deffects at 301 mg/kg, ip administered on morning of day 8 of gestation; type: toxicity, organism-based; design: dose 301 mg/kg, route intraperitoneal; conditions: in vivo
Mus musculus [8] = assay: Teratogenic effect in SWV mouse assessed as resorptions at 452 mg/kg, ip administered on morning of day 8 of gestation; type: toxicity, organism-based; design: dose 452 mg/kg, route intraperitoneal; conditions: in vivo
Mus musculus [9] = assay: Teratogenic effect in SWV mouse assessed as resorptions at 301 mg/kg, ip administered on morning of day 8 of gestation; type: toxicity, organism-based; design: dose 301 mg/kg, route intraperitoneal; conditions: in vivo
Mus musculus [10] = assay: Teratogenic effect in SWV mouse assessed as resorptions at 181 mg/kg, ip administered on morning of day 8 of gestation; type: toxicity, organism-based; design: dose 181 mg/kg, route intraperitoneal; conditions: in vivo
Mus musculus [11] = assay: Teratogenic effect in SWV mouse assessed as resorptions at 91 mg/kg, ip administered on morning of day 8 of gestation; type: toxicity, organism-based; design: dose 91 mg/kg, route intraperitoneal; conditions: in vivo
Mus musculus [12] = assay: Teratogenic effect in SWV mouse assessed as live fetuses at 452 mg/kg, ip administered on morning of day 8 of gestation; type: toxicity, organism-based; design: dose 452 mg/kg, route intraperitoneal; conditions: in vivo
Mus musculus [13] = assay: Teratogenic effect in SWV mouse assessed as live fetuses at 301 mg/kg, ip administered on morning of day 8 of gestation; type: toxicity, organism-based; design: dose 301 mg/kg, route intraperitoneal; conditions: in vivo
Procedure, shortened: (§2)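 Two-month-old nulligravid SWV females were mated overnight and checked for vaginal plugs the next morning; gestation onset was set at 10 p.m. the previous night. On gestation day 8.5, each dam received a single ip injection (0.55-2.7 mmol/kg range) or vehicle (25% aqueous Cremophor EL) at 10 μL/g body weight. Litters were scored for implants, resorptions, live and dead fetuses, and fetuses with neural tube defects.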

Mus musculus [14] = assay: Teratogenic effect in SWV mouse assessed as live fetuses at 91 mg/kg, ip administered on morning of day 8 of gestation; type: toxicity, organism-based; design: dose 91 mg/kg, route intraperitoneal; conditions: in vivo
Mus musculus [15] = assay: Teratogenic effect in SWV mouse assessed as dead fetuses at 452 mg/kg, ip administered on morning of day 8 of gestation; type: toxicity, organism-based; design: dose 452 mg/kg, route intraperitoneal; conditions: in vivo
Mus musculus [16] = assay: Teratogenic effect in SWV mouse assessed as dead fetuses at 301 mg/kg, ip administered on morning of day 8 of gestation; type: toxicity, organism-based; design: dose 301 mg/kg, route intraperitoneal; conditions: in vivo
Mus musculus [17] = assay: Anticonvulsant activity in CF1 albino mouse assessed as inhibition of maximal electroshock-induced seizures at 30 mg/kg, ip after 0.5 hrs; type: functional, organism-based; design: dose 30 mg/kg
Procedure, shortened: (§3)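 Test compounds suspended in 0.5% methylcellulose and given ip to adult male CF no. 1 albino mice (18-25 g) at 0.01 mL/g body weight before maximal electroshock challenge.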

Mus musculus [18] = assay: Anticonvulsant activity in CF1 albino mouse assessed as inhibition of maximal electroshock-induced seizures at 100 mg/kg, ip after 0.5 hrs; type: functional, organism-based; design: dose 100 mg/kg; procedure, shortened: as §3
Mus musculus [19] = assay: Anticonvulsant activity in CF1 albino mouse assessed as inhibition of maximal electroshock-induced seizures at 300 mg/kg, ip after 0.5 hrs; type: functional, organism-based; design: dose 300 mg/kg; procedure, shortened: as §3
Mus musculus [20] = assay: Anticonvulsant activity in CF1 albino mouse assessed as inhibition of maximal electroshock-induced seizures at 30 mg/kg, ip after 4 hrs; type: functional, organism-based; design: dose 30 mg/kg; procedure, shortened: as §3
Mus musculus [21] = assay: Anticonvulsant activity in CF1 albino mouse assessed as inhibition of maximal electroshock-induced seizures at 100 mg/kg, ip after 4 hrs; type: functional, organism-based; design: dose 100 mg/kg; procedure, shortened: as §3
Mus musculus [22] = assay: Anticonvulsant activity in CF1 albino mouse assessed as inhibition of maximal electroshock-induced seizures at 300 mg/kg, ip after 4 hrs; type: functional, organism-based; design: dose 300 mg/kg; procedure, shortened: as §3
Mus musculus [23] = assay: Anticonvulsant activity in CF1 albino mouse assessed as inhibition of subcutaneous pentylenetetrazole-induced seizures at 300 mg/kg, ip after 4 hrs; type: functional, organism-based; design: dose 300 mg/kg; procedure, shortened: as §1
Mus musculus [24] = assay: Neurotoxicity in CF1 albino mouse assessed as motor impairment at 30 mg/kg, ip after 0.5 hrs; type: toxicity, organism-based; design: dose 30 mg/kg, route intraperitoneal; conditions: in vivo
Mus musculus [25] = assay: Neurotoxicity in CF1 albino mouse assessed as motor impairment at 100 mg/kg, ip after 0.5 hrs; type: toxicity, organism-based; design: dose 100 mg/kg, route intraperitoneal; conditions: in vivo
Mus musculus [26] = assay: Neurotoxicity in CF1 albino mouse assessed as motor impairment at 300 mg/kg, ip after 0.5 hrs; type: toxicity, organism-based; design: dose 300 mg/kg, route intraperitoneal; conditions: in vivo
Mus musculus [27] = assay: Neurotoxicity in CF1 albino mouse assessed as motor impairment at 30 mg/kg, ip after 4 hrs; type: toxicity, organism-based; design: dose 30 mg/kg, route intraperitoneal; conditions: in vivo
Mus musculus [28] = assay: Neurotoxicity in CF1 albino mouse assessed as motor impairment at 100 mg/kg, ip after 4 hrs; type: toxicity, organism-based; design: dose 100 mg/kg, route intraperitoneal; conditions: in vivo
Mus musculus [29] = assay: Neurotoxicity in CF1 albino mouse assessed as motor impairment at 300 mg/kg, ip after 4 hrs; type: toxicity, organism-based; design: dose 300 mg/kg, route intraperitoneal; conditions: in vivo
Mus musculus [30] = assay: Teratogenic effect in SWV mouse assessed as dead fetuses at 522 mg/kg, ip administered on morning of day 8 of gestation; type: toxicity, organism-based; design: dose 522 mg/kg, route intraperitoneal; conditions: in vivo
Procedure, shortened: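 Inbred SWV mice, which are susceptible to VPA-induced neural tube defects. Two-month-old nulligravid females were mated overnight and checked for vaginal plugs next morning; gestation onset was taken as 10 p.m. the prior night. On gestation day 8.5, each dam received a single ip dose (range 0.55-2.7 mmol/kg) in 25% aqueous Cremophor EL at 10 μL/g. Dead fetuses were counted per implants.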

Mus musculus [31] = assay: Teratogenic effect in SWV mouse assessed as resorptions at 783 mg/kg, ip administered on morning of day 8 of gestation; type: toxicity, organism-based; design: dose 783 mg/kg, route intraperitoneal; conditions: in vivo
Procedure, shortened: (§4)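 SWV inbred mice: two-month-old nulligravid females mated overnight with males and checked for vaginal plugs next morning; gestation onset taken as 10 p.m. the previous night. On gestation day 8.5 each dam got one ip injection, 0.55–2.7 mmol/kg, in 25% aqueous Cremophor EL (vehicle controls dosed alike), 10 μL/g body weight. Litters and implants tallied; resorptions and live fetuses reported as counts with percentages.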

Mus musculus [32] = assay: Teratogenic effect in SWV mouse assessed as resorptions at 522 mg/kg, ip administered on morning of day 8 of gestation; type: toxicity, organism-based; design: dose 522 mg/kg, route intraperitoneal; conditions: in vivo; procedure, shortened: as §4
Mus musculus [33] = assay: Teratogenic effect in SWV mouse assessed as resorptions at 316 mg/kg, ip administered on morning of day 8 of gestation; type: toxicity, organism-based; design: dose 316 mg/kg, route intraperitoneal; conditions: in vivo; procedure, shortened: as §4
Mus musculus [34] = assay: Teratogenic effect in SWV mouse assessed as resorptions at 159 mg/kg, ip administered on morning of day 8 of gestation; type: toxicity, organism-based; design: dose 159 mg/kg, route intraperitoneal; conditions: in vivo; procedure, shortened: as §4
Mus musculus [35] = assay: Teratogenic effect in SWV mouse assessed as fetuses with neural tube deffects at 522 mg/kg, ip administered on morning of day 8 of gestation; type: toxicity, organism-based; design: dose 522 mg/kg, route intraperitoneal; conditions: in vivo; procedure, shortened: as §2
Mus musculus [36] = assay: Teratogenic effect in SWV mouse assessed as live fetuses at 783 mg/kg, ip administered on morning of day 8 of gestation; type: toxicity, organism-based; design: dose 783 mg/kg, route intraperitoneal; conditions: in vivo; procedure, shortened: as §4
Mus musculus [37] = assay: Teratogenic effect in SWV mouse assessed as live fetuses at 522 mg/kg, ip administered on morning of day 8 of gestation; type: toxicity, organism-based; design: dose 522 mg/kg, route intraperitoneal; conditions: in vivo; procedure, shortened: as §4
Mus musculus [38] = assay: Teratogenic effect in SWV mouse assessed as live fetuses at 316 mg/kg, ip administered on morning of day 8 of gestation; type: toxicity, organism-based; design: dose 316 mg/kg, route intraperitoneal; conditions: in vivo; procedure, shortened: as §4
Mus musculus [39] = assay: Teratogenic effect in SWV mouse assessed as live fetuses at 159 mg/kg, ip administered on morning of day 8 of gestation; type: toxicity, organism-based; design: dose 159 mg/kg, route intraperitoneal; conditions: in vivo; procedure, shortened: as §2
Rattus norvegicus [40] = assay: Anticonvulsant activity in Sprague-Dawley rat assessed as inhibition of maximal electroshock-induced seizures at 30 mg/kg, po after 1 hr
Rattus norvegicus [41] = assay: Anticonvulsant activity in Sprague-Dawley rat assessed as inhibition of maximal electroshock-induced seizures at 30 mg/kg, po after 4 hrs
Rattus norvegicus [42] = assay: Anticonvulsant activity in Sprague-Dawley rat assessed as inhibition of maximal electroshock-induced seizures at 30 mg/kg, po after 30 mins
Rattus norvegicus [43] = assay: Anticonvulsant activity in Sprague-Dawley rat assessed as inhibition of maximal electroshock-induced seizures at 30 mg/kg, po after 15 mins

| SMILES | Activity (Mus musculus [1]) | Activity (Mus musculus [2]) | Activity (Mus musculus [3]) | Activity (Mus musculus [4]) | Activity (Mus musculus [5]) | Activity (Mus musculus [17]) | Activity (Mus musculus [18]) | Activity (Mus musculus [19]) | Activity (Mus musculus [20]) | Activity (Mus musculus [21]) | Activity (Mus musculus [22]) | Activity (Mus musculus [23]) | Activity (Mus musculus [24]) | Activity (Mus musculus [25]) | Activity (Mus musculus [26]) | Activity (Mus musculus [27]) | Activity (Mus musculus [28]) | Activity (Mus musculus [29]) | also measured |
| --- | --- | --- | --- | --- | --- | --- | --- | --- | --- | --- | --- | --- | --- | --- | --- | --- | --- | --- | --- |
| CCCC(CCC)C(=O)O [VALPROIC ACID] | inactive | inactive | Active | inactive | inactive | inactive | inactive | Active | inactive | inactive | inactive | inactive | Non-toxic | Non-toxic | Toxic | Non-toxic | Non-toxic | Non-toxic | Activity (Mus musculus [6]): 0.7%; Activity (Mus musculus [7]): 1.5%; Activity (Mus musculus [8]): 11.3%; Activity (Mus musculus [9]): 11%; Activity (Mus musculus [10]): 7.7%; Activity (Mus musculus [11]): 5.7%; Activity (Mus musculus [12]): 88.1%; Activity (Mus musculus [13]): 86.4%; Activity (Mus musculus [14]): 93.6%; Activity (Mus musculus [15]): 0.6%; Activity (Mus musculus [16]): 2.6% |
| NS(=O)(=O)c1ccc(NC(=O)Cc2ccccc2)cc1 | inactive | inactive | inactive | inactive | inactive | inactive | Active | Active | inactive | Active | Active | inactive | Non-toxic | Non-toxic | Non-toxic | Non-toxic | Non-toxic | Non-toxic | Activity (Mus musculus [30]): 1.8%; Activity (Mus musculus [31]): 83.3%; Activity (Mus musculus [32]): 34.5%; Activity (Mus musculus [33]): 3.6%; Activity (Mus musculus [34]): 6.2%; Activity (Mus musculus [35]): 3%; Activity (Mus musculus [36]): 16.7%; Activity (Mus musculus [37]): 63.7%; Activity (Mus musculus [38]): 96.4%; Activity (Mus musculus [39]): 93.8%; Activity (Rattus norvegicus [40]): Active; Activity (Rattus norvegicus [41]): Active; Activity (Rattus norvegicus [42]): inactive; Activity (Rattus norvegicus [43]): inactive |
